Results taken from ChEMBL document CHEMBL2417474, “Synthesis, antiproliferative and anti-inflammatory activities of some novel 6-aryl-2-(p-(methanesulfonyl)phenyl)-4,5-dihydropyridazi-3(2H)-ones” (Eur J Med Chem, 2013).

How the values were obtained:
Assay type in all cases: functional
MDA-MB-468 = assay: Growth inhibition of human MDA-MB-468 cells assessed as cell growth at 10 uM after 48 hrs by sulforhodamine B assay; details: MDA-MB-468, 48 h, read-out: Activity
T47D [1] = assay: Growth inhibition of human T47D cells assessed as cell growth at 10 uM after 48 hrs by sulforhodamine B assay; details: read-out: Activity
How it was run: (§1)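 Single-dose NCI screen. Tumor lines were cultured in medium with 5% fetal calf serum and 2 mM L-glutamine, preincubated 24 h, then given compound in DMSO. After 48 h continuous exposure, cell growth was estimated by sulforhodamine B protein assay.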

OVCAR-8 [2] = assay: Growth inhibition of human OVCAR8 cells assessed as cell growth at 10 uM after 48 hrs by sulforhodamine B assay; details: OVCAR-8, 48 h, read-out: Activity
UACC-257 [3] = assay: Growth inhibition of human UACC257 cells assessed as cell growth at 10 uM after 48 hrs by sulforhodamine B assay; details: UACC-257, 48 h, read-out: Activity; how it was run: as §1
SK-MEL-5 = assay: Growth inhibition of human SK-MEL-5 cells assessed as cell growth at 10 uM after 48 hrs by sulforhodamine B assay; details: SK-MEL-5, 48 h, read-out: Activity
SK-MEL-28 = assay: Growth inhibition of human SK-MEL-28 cells assessed as cell growth at 10 uM after 48 hrs by sulforhodamine B assay; details: SK-MEL-28, 48 h, read-out: Activity
MDA-MB-435 = assay: Growth inhibition of human MDA-MB-435 cells assessed as cell growth at 10 uM after 48 hrs by sulforhodamine B assay; details: MDA-MB-435, 48 h, read-out: Activity
LOX IMVI = assay: Growth inhibition of human LOXIMVI cells assessed as cell growth at 10 uM after 48 hrs by sulforhodamine B assay; details: read-out: Activity
SW-620 = assay: Growth inhibition of human SW620 cells assessed as cell growth at 10 uM after 48 hrs by sulforhodamine B assay; details: SW-620, 48 h, read-out: Activity; how it was run: as §1
COLO 205 = assay: Growth inhibition of human COLO205 cells assessed as cell growth at 10 uM after 48 hrs by sulforhodamine B assay; details: COLO 205, 48 h, read-out: Activity
NCI-H522 = assay: Growth inhibition of human NCI-H522 cells assessed as cell growth at 10 uM after 48 hrs by sulforhodamine B assay; details: NCI-H522, 48 h, read-out: Activity
NCI-H226 = assay: Growth inhibition of human NCI-H226 cells assessed as cell growth at 10 uM after 48 hrs by sulforhodamine B assay; details: NCI-H226, 48 h, read-out: Activity
HOP-92 = assay: Growth inhibition of human HOP92 cells assessed as cell growth at 10 uM after 48 hrs by sulforhodamine B assay; details: HOP-92, 48 h, read-out: Activity
HL-60(TB) [4] = assay: Growth inhibition of human HL-60(TB) cells assessed as cell growth at 10 uM after 48 hrs by sulforhodamine B assay; details: HL-60, 48 h, read-out: Activity
T47D [5] = assay: Growth inhibition of human T47D cells after 48 hrs by sulforhodamine B assay
How it was run: (§2)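 NCI 60-line panel. Cells were grown in medium with 5% fetal calf serum and 2 mM L-glutamine and preincubated 24 h in plates. Compound in DMSO was added at 10^-4 to 10^-8 M (five 10-fold levels), with continuous exposure for 48 h. Growth was read by SRB protein staining. GI50 is the concentration giving 50% reduction in net protein increase versus control cells.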

[6] = Growth inhibition of human Hs 578T cells after 48 hrs by sulforhodamine B assay
How it was run: (§3)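 NCI 60-cell-line panel grown in RPMI-type medium with 5% fetal calf serum and 2 mM L-glutamine. Cells preincubated 24 h, then exposed continuously for 48 h to compound in DMSO at 10^-4 to 10^-8 M (five 10-fold levels). Growth read by SRB protein stain. GI50 is the concentration giving a 50% reduction in net protein increase relative to control cells.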

ACHN = assay: Growth inhibition of human ACHN cells after 48 hrs by sulforhodamine B assay; how it was run: as §3
OVCAR-8 [7] = assay: Growth inhibition of human OVCAR8 cells after 48 hrs by sulforhodamine B assay; details: OVCAR-8, 48 h
How it was run: (§4)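 NCI 60-cell-line panel. Cells were grown in medium with 5% fetal calf serum and 2 mM L-glutamine, then preincubated 24 h in plates. Compounds were added from DMSO at five 10-fold concentrations from 100 to 0.01 µM and left on cells continuously for 48 h. Cell growth was read by sulforhodamine B protein stain. GI50 is the concentration that halves net protein increase relative to control cells.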

OVCAR-4 = assay: Growth inhibition of human OVCAR4 cells after 48 hrs by sulforhodamine B assay; details: OVCAR-4, 48 h; how it was run: as §4
UACC-257 [8] = assay: Growth inhibition of human UACC257 cells after 48 hrs by sulforhodamine B assay; details: UACC-257, 48 h; how it was run: as §2
M14 = assay: Growth inhibition of human M14 cells after 48 hrs by sulforhodamine B assay; details: M14, 48 h; how it was run: as §3
U-251 = assay: Growth inhibition of human U251 cells after 48 hrs by sulforhodamine B assay; details: U-251, 48 h; how it was run: as §2
SF-268 = assay: Growth inhibition of human SF268 cells after 48 hrs by sulforhodamine B assay; details: SF-268, 48 h; how it was run: as §4
[9] = Growth inhibition of human HCC2998 cells after 48 hrs by sulforhodamine B assay; details: HCC 2998, 48 h; how it was run: as §3
NCI-H460 = assay: Growth inhibition of human NCI-H460 cells after 48 hrs by sulforhodamine B assay; details: NCI-H460, 48 h; how it was run: as §4
RPMI-8226 = assay: Growth inhibition of human RPMI8226 cells after 48 hrs by sulforhodamine B assay; details: RPMI-8226, 48 h; how it was run: as §4
HL-60(TB) [10] = assay: Growth inhibition of human HL-60(TB) cells after 48 hrs by sulforhodamine B assay; details: HL-60, 48 h
How it was run: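 Part of the NCI 60-cell-line panel. Cells were grown in 1640 medium with 5% fetal calf serum and 2 mM L-glutamine, then preincubated 24 h before compound was added. Compounds in DMSO were tested at five concentrations (100, 10, 1, 0.1, 0.01 µM) with 48 h continuous exposure. Read-out was SRB protein staining; GI50 is the concentration halving the net protein increase versus control.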

[11] = read-out: LC50 (the source's name)

Question: With `Cc1ccc(C2=NN(c3ccc(S(C)(=O)=O)cc3)C(=O)CC2)cc1` as the compound, how does the growth at 10 µM (MDA-MB-468) read?
Answer: The growth at 10 µM was 23.9%.

Question: And the growth at 10 µM (T47D [1])?
Answer: The growth at 10 µM was 32.7%.

Question: And the growth at 10 µM (OVCAR-8 [2])?
Answer: The growth at 10 µM was 31.8%.

Question: What about the growth at 10 µM (UACC-257 [3]) of the same compound?
Answer: The growth at 10 µM was 50.7%.

Question: And the growth at 10 µM (SK-MEL-5)?
Answer: The growth at 10 µM was 13.9%.

Question: And the growth at 10 µM (SK-MEL-28)?
Answer: Its growth at 10 µM is 51.4%.

Question: And the growth at 10 µM (MDA-MB-435)?
Answer: The growth at 10 µM was -61.2%.

Question: What about the growth at 10 µM (LOX IMVI) of the same compound?
Answer: The growth at 10 µM was 33.7%.

Question: What about the growth at 10 µM (SW-620) of the same compound?
Answer: The growth at 10 µM was 8.58%.

Question: What about the growth at 10 µM (COLO 205) of the same compound?
Answer: The growth at 10 µM was 4.23%.

Question: And the growth at 10 µM (NCI-H522)?
Answer: The growth at 10 µM was 12.8%.

Question: What about the growth at 10 µM (NCI-H226) of the same compound?
Answer: The growth at 10 µM was 77.6%.

Question: And the growth at 10 µM (HOP-92)?
Answer: Its growth at 10 µM is 60.9%.

Question: And the growth at 10 µM (HL-60(TB) [4])?
Answer: Its growth at 10 µM is -12%.

Question: And the GI50 (T47D [5])?
Answer: The GI50 was 2080 nM.

Question: And the LC50 (T47D [5])?
Answer: The LC50 was over 100000 nM.

Question: What about the TGI (T47D [5]) of the same compound?
Answer: Its TGI is over 100000 nM.

Question: What about the GI50 [6] of the same compound?
Answer: The GI50 was 460 nM.

Question: And the LC50 (concentration giving 50% net cell kill) [6]?
Answer: Its LC50 (concentration giving 50% net cell kill) is over 100000 nM.

Question: What about the GI50 (ACHN) of the same compound?
Answer: Its GI50 is 4020 nM.

Question: And the LC50 (concentration killing 50% of starting cells) (ACHN)?
Answer: The LC50 (concentration killing 50% of starting cells) was over 100000 nM.

Question: What about the TGI (ACHN) of the same compound?
Answer: The TGI was over 100000 nM.

Question: What about the GI50 (OVCAR-8 [7]) of the same compound?
Answer: Its GI50 is 740 nM.

Question: What about the LC50 (OVCAR-8 [7]) of the same compound?
Answer: The LC50 was over 100000 nM.

Question: And the TGI (OVCAR-8 [7])?
Answer: The TGI was over 100000 nM.

Question: What about the GI50 (OVCAR-4) of the same compound?
Answer: Its GI50 is over 100000 nM.

Question: And the LC50 (OVCAR-4)?
Answer: Its LC50 is over 100000 nM.

Question: And the TGI (OVCAR-4)?
Answer: Its TGI is over 100000 nM.

Question: What about the GI50 (UACC-257 [8]) of the same compound?
Answer: The GI50 was 610 nM.

Question: And the LC50 (concentration killing 50% of cells) (UACC-257 [8])?
Answer: The LC50 (concentration killing 50% of cells) was over 100000 nM.

Question: And the TGI (UACC-257 [8])?
Answer: Its TGI is over 100000 nM.

Question: And the GI50 (M14)?
Answer: Its GI50 is 380 nM.

Question: And the TGI (M14)?
Answer: The TGI was over 100000 nM.

Question: What about the CC50 (M14; [11]) of the same compound?
Answer: The CC50 was over 100000 nM.

Question: And the GI50 (U-251)?
Answer: Its GI50 is 450 nM.

Question: And the TGI (U-251)?
Answer: Its TGI is over 100000 nM.

Question: And the CC50 (U-251; [11])?
Answer: Its CC50 is over 100000 nM.

Question: What about the GI50 (SF-268) of the same compound?
Answer: Its GI50 is 2940 nM.

Question: And the TGI (SF-268)?
Answer: Its TGI is over 100000 nM.

Question: And the CC50 (SF-268; [11])?
Answer: Its CC50 is over 100000 nM.

Question: What about the GI50 [9] of the same compound?
Answer: Its GI50 is 2750 nM.

Question: And the TGI [9]?
Answer: The TGI was over 100000 nM.

Question: What about the CC50 [9, 11] of the same compound?
Answer: The CC50 was over 100000 nM.

Question: And the GI50 (NCI-H460)?
Answer: Its GI50 is 380 nM.

Question: What about the TGI (NCI-H460) of the same compound?
Answer: Its TGI is over 100000 nM.

Question: What about the CC50 (NCI-H460; [11]) of the same compound?
Answer: Its CC50 is over 100000 nM.

Question: And the GI50 (RPMI-8226)?
Answer: Its GI50 is 2780 nM.

Question: What about the TGI (RPMI-8226) of the same compound?
Answer: Its TGI is over 100000 nM.

Question: And the CC50 (RPMI-8226; [11])?
Answer: The CC50 was over 100000 nM.

Question: What about the GI50 (HL-60(TB) [10]) of the same compound?
Answer: Its GI50 is 400 nM.

Question: What about the TGI (HL-60(TB) [10]) of the same compound?
Answer: The TGI was 2580 nM.

Question: What about the CC50 (HL-60(TB) [10]; [11]) of the same compound?
Answer: Its CC50 is over 100000 nM.

Question: For `O=c1[nH]cc(F)c(=O)[nH]1` [FLUOROURACIL], which GI50 (T47D [5]) is on record?
Answer: Its GI50 is 8120 nM.

Question: And the GI50 [6]?
Answer: Its GI50 is 9770 nM.

Question: And the GI50 (ACHN)?
Answer: The GI50 was 290 nM.

Question: And the GI50 (OVCAR-8 [7])?
Answer: Its GI50 is 1740 nM.

Question: And the GI50 (OVCAR-4)?
Answer: Its GI50 is 4430 nM.

Question: What about the GI50 (UACC-257 [8]) of the same compound?
Answer: Its GI50 is 3550 nM.

Question: What about the GI50 (M14) of the same compound?
Answer: Its GI50 is 980 nM.

Question: And the GI50 (U-251)?
Answer: The GI50 was 900 nM.

Question: And the GI50 (SF-268)?
Answer: Its GI50 is 1620 nM.

Question: And the GI50 [9]?
Answer: The GI50 was 50 nM.

Question: And the GI50 (NCI-H460)?
Answer: Its GI50 is 50 nM.

Question: What about the GI50 (RPMI-8226) of the same compound?
Answer: Its GI50 is 40 nM.

Question: What about the GI50 (HL-60(TB) [10]) of the same compound?
Answer: The GI50 was 2300 nM.
